From ChEMBL document CHEMBL3085685, “In vitro and in vivo antileishmanial and trypanocidal studies of new N-benzene- and N-naphthalenesulfonamide derivatives” (J Med Chem, 2013)
The source made the active and inactive calls. No cut-off for these calls is given here.

Key:
[1] = test system: Trypanosoma cruzi; test: Trypanocidal activity against bloodstream trypomastigote stage of Trypanosoma cruzi Y infected in BALB/c mouse assessed as reduction of survival rate at 10 mg/kg/day, ip qd administered for 5 days measured daily until day 30 post-infection; type: functional, organism-based
In short: (§1)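 Female BALB/c mice (20–24 g) infected ip with 10^4 Y-strain bloodstream trypomastigotes; only parasitemic animals used. Compounds dissolved in DMSO, freshly diluted in propylene glycol, given ip at 10 mg/kg/day for 5 days from 5 dpi, with an untreated group. Parasitemia counted by Pizzi–Brener in 5 μL tail blood at 5, 8, 10 dpi; mortality checked daily to 30 dpi.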

[2] = test system: Trypanosoma cruzi; test: Trypanocidal activity against bloodstream trypomastigote stage of Trypanosoma cruzi Y infected in BALB/c mouse assessed as reduction of parasitemia at 10 mg/kg/day, ip qd administered for 5 days measured on day 10 post-infection by microscopic analysis relative to control; type: functional; set-up: scale not given: the % may be the effect or the level left; details: route intraperitoneal; in short: as §1
[3] = test system: Trypanosoma cruzi; test: Trypanocidal activity against bloodstream trypomastigote stage of Trypanosoma cruzi Y infected in BALB/c mouse assessed as reduction of parasitemia at 10 mg/kg/day, ip qd administered for 3 days measured on day 8 post-infection by microscopic analysis relative to control; type: functional; set-up: scale not given: the % may be the effect or the level left; details: route intraperitoneal; in short: as §1
[4] = test system: Leishmania infantum; test: Leishmanicidal activity against promastigote stage of Leishmania infantum MCAN/ES/96/BCN150 infected in BALB/c mouse assessed as reduction of parasite burden in liver at 5 mg/kg, ip qd administered for 5 days measured after 7 days by limiting dilution assay relative to untreated control; type: functional
In short: (§2)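 BALB/c mice infected intracardially under pentobarbital anaesthesia with 10^7 stationary L. infantum BCN150 promastigotes. From day 21 post-infection, dosed ip once daily for 5 days in 0.1 mL propylene glycol, with an untreated control group. Killed 7 days later; spleen and liver burdens by limiting dilution and expressed as % reduction versus controls.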

[5] = test system: Leishmania infantum; test: Leishmanicidal activity against promastigote stage of Leishmania infantum MCAN/ES/96/BCN150 infected in BALB/c mouse assessed as reduction of parasite burden in spleen at 5 mg/kg, ip qd administered for 5 days measured after 7 days by limiting dilution assay relative to untreated control; type: functional; in short: as §2
[6] = test system: Leishmania amazonensis; test: Leishmanicidal activity against intracellular amastigote stage of Leishmania amazonensis MHOM/Br/79/Maria infected in mouse J774 cells assessed as reduction of parasite load after 48 hrs by resazurin dye-based fluorometric analysis; type: functional, organism-based; details: Leishmania amazonensis, MHOM/Br/79/Maria, J774, 48 h; read-out: IC50
In short: (§3)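 J774 macrophages (5 × 10^4/well) infected with stationary promastigotes at 1:10, 24 h at 33 °C then 24 h at 37 °C, 5% CO2, and washed free of promastigotes. Then 2-fold serial dilutions in triplicate for 48 h at 37 °C. Cells lysed with RPMI with 0.048% HEPES and 0.006% SDS, transformed in Schneider's 3 days at 26 °C, resazurin 3 h, fluorescence 535/590 nm.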

[7] = test system: Leishmania infantum; test: Leishmanicidal activity against intracellular amastigote stage of Leishmania infantum MCAN/ES/96/BCN150 infected in mouse J774 cells assessed as reduction of parasite load after 48 hrs by resazurin dye-based fluorometric analysis; type: functional, organism-based; details: Leishmania infantum, MCAN/ES/96/BCN150, J774, 48 h; read-out: IC50; in short: as §3
[8] = Selectivity index, ratio of CC50 for mouse J774 cells to IC50 for extracellular promastigote stage of Leishmania amazonensis MHOM/Br/79/Maria; type: functional
[9] = Selectivity index, ratio of CC50 for mouse J774 cells to IC50 for extracellular promastigote stage of Leishmania guyanensis 141/93; type: functional
[10] = Selectivity index, ratio of CC50 for mouse NCTC-929 cells to IC50 for extracellular epimastigote stage of Trypanosoma cruzi CL-B5; type: functional
[11] = Cytotoxicity against mouse NCTC-929 cells assessed as reduction of cell viability after 24 hrs by resazurin dye-based […]
In short: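 NCTC clone 929 fibroblasts in DMEM with 10% FBS and 2 mM L-glutamine, plated at 3 × 10^4 cells/well and grown overnight at 37 °C, 5% CO2. Compounds in fresh medium for 24 h, then 2 mM resazurin solution added for 3 h. Absorbance read at 570 and 595 nm; CC50 taken as 50% viability loss versus untreated cells, by probit analysis.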

[12] = Cytotoxicity against mouse J774 cells assessed as reduction of cell viability after 24 hrs by resazurin dye-based fluorometric analysis
In short: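 J774 macrophages in RPMI 1640 with 10% heat-inactivated FBS, seeded at 5 × 10^4 cells/well and attached 24 h at 37 °C, 5% CO2. Medium swapped for drug dilutions for 24 h. Then 2.5 mM resazurin stock added for 3 h, fluorescence read at 535 nm excitation / 590 nm emission. Triplicate; CC50 from probit analysis.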

[13] = test system: Leishmania amazonensis; test: Leishmanicidal activity against extracellular promastigote stage of Leishmania amazonensis MHOM/Br/79/Maria assessed as reduction of parasite load after 48 hrs by resazurin dye-based fluorometric analysis; type: functional, organism-based; details: Leishmania amazonensis, MHOM/Br/79/Maria, 48 h; read-out: IC50
In short: (§4)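 Log-phase promastigotes cultured in Schneider's medium with 20% heat-inactivated FBS at 26 °C, 2.5 × 10^5 per well. DMSO-dissolved compounds added as 2-fold serial dilutions, final DMSO ≤0.2% (v/v), 48 h at 26 °C. Growth read by 2.5 mM resazurin stock, fluorescence 535/590 nm. Triplicate; IC50 by probit analysis.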

[14] = test system: Leishmania guyanensis; test: Leishmanicidal activity against extracellular promastigote stage of Leishmania guyanensis 141/93 assessed as reduction of parasite load after 48 hrs by resazurin dye-based fluorometric analysis; type: functional, organism-based; details: Leishmania guyanensis, 141/93, 48 h; read-out: IC50; in short: as §4
[15] = test system: Leishmania braziliensis; test: Leishmanicidal activity against extracellular promastigote stage of Leishmania braziliensis 2903 assessed as reduction of parasite load after 48 hrs by resazurin dye-based fluorometric analysis; type: functional, organism-based; details: Leishmania braziliensis, 2903, 48 h; read-out: IC50; in short: as §4
[16] = test system: Leishmania infantum; test: Leishmanicidal activity against extracellular promastigote stage of Leishmania infantum MCAN/ES/96/BCN150 assessed as reduction of parasite load after 48 hrs by resazurin dye-based fluorometric analysis; type: functional, organism-based; details: Leishmania infantum, MCAN/ES/96/BCN150, 48 h; read-out: IC50; in short: as §4
[17] = test system: Trypanosoma cruzi; test: Trypanocidal activity against extracellular epimastigote stage of Trypanosoma cruzi CL-B5 assessed as reduction of parasite load after 72 hrs by CPRG-based colorimetric analysis
[18] = test system: Trypanosoma cruzi; test: Trypanocidal activity against intracellular amastigote stage of Trypanosoma cruzi CL-B5 infected in mouse NCTC-929 cells assessed as reduction of parasite load after 7 days by CPRG-based colorimetric analysis
[19] = Selectivity index, ratio of CC50 for mouse J774 cells to IC50 for extracellular promastigote stage of Leishmania braziliensis 2903; type: functional
[20] = test system: Leishmania infantum; test: Antileishmanial activity against promastigote stage of Leishmania infantum assessed as induction of apoptosis at IC50 after 48 hrs by propidium iodide staining-based confocal laser scanning microscopic analysis; type: functional, organism-based
[21] = test system: Leishmania infantum; test: Antileishmanial activity against promastigote stage of Leishmania infantum assessed as disappearance of kinetoplast DNA at IC50 after 48 hrs by propidium iodide staining-based confocal laser scanning microscopic analysis; type: functional, organism-based
[22] = test system: Leishmania infantum; test: Binding affinity to beta-tubulin in promastigote stage of Leishmania infantum assessed as structure disorganization at IC50 after 24 to 48 hrs by confocal laser scanning microscopic analysis
[23] = test system: Mus musculus; test: Toxicity in BALB/c mouse infected with promastigote stage of Leishmania infantum MCAN/ES/96/BCN150 assessed as appearance of hyperactivity with local skin irritation at 5 mg/kg, ip qd administered for 5 days; type: organism-based; set-up: dose 5 mg/kg, route intraperitoneal; details: in vivo, 120 h; in short: as §2
[24] = Selectivity index, ratio of CC50 for mouse J774 cells to IC50 for extracellular promastigote stage of Leishmania infantum MCAN/ES/96/BCN150; type: functional
[25] = test system: Leishmania infantum; test: Antileishmanial activity against promastigote stage of Leishmania infantum assessed as alteration in nuclear DNA at IC50 after 48 hrs by propidium iodide staining-based confocal laser scanning microscopic analysis; type: functional, organism-based
[26] = test system: Leishmania infantum; test: Antileishmanial activity against promastigote stage of Leishmania infantum assessed as alteration in kinetoplast DNA at IC50 after 48 hrs by propidium iodide staining-based confocal laser scanning microscopic analysis; type: functional, organism-based
[27] = test system: Leishmania infantum; test: Binding affinity to beta-tubulin in promastigote stage of Leishmania infantum assessed as structure disorganization at IC50 after 48 hrs by confocal laser scanning microscopic analysis
[28] = test system: Mus musculus; test: Toxicity in BALB/c mouse infected with promastigote stage of Leishmania infantum MCAN/ES/96/BCN150 assessed as hair loss at 10 mg/kg, ip qd administered for 5 days; type: organism-based; set-up: dose 10 mg/kg, route intraperitoneal; details: in vivo, 120 h; in short: as §2
[29] = test system: Mus musculus; test: Toxicity in BALB/c mouse infected with promastigote stage of Leishmania infantum MCAN/ES/96/BCN150 assessed as gross weight loss at 10 mg/kg, ip qd administered for 5 days; type: organism-based; set-up: dose 10 mg/kg, route intraperitoneal; details: in vivo, 120 h; in short: as §2
[30] = test system: Leishmania infantum; test: Leishmanicidal activity against promastigote stage of Leishmania infantum MCAN/ES/96/BCN150 infected in BALB/c mouse assessed as reduction of parasite burden in liver at 10 mg/kg, ip qd administered for 5 days measured after 7 days by limiting dilution assay relative to untreated control; type: functional; set-up: scale not given: the % may be the effect or the level left; details: route intraperitoneal; in short: as §2
[31] = test system: Leishmania infantum; test: Leishmanicidal activity against promastigote stage of Leishmania infantum MCAN/ES/96/BCN150 infected in BALB/c mouse assessed as reduction of parasite burden in spleen at 10 mg/kg, ip qd administered for 5 days measured after 7 days by limiting dilution assay relative to untreated control; type: functional; set-up: scale not given: the % may be the effect or the level left; details: route intraperitoneal; in short: as §2

Row | Compound | Activity [4] | Activity [5] | IC50 [6] [µM] | IC50 [7] [µM] | Ratio CC50/IC50 [8] | Ratio CC50/IC50 [9] | CC50 at 24 h [12] [µM] | IC50 [13] [µM] | IC50 [14] [µM] | IC50 [15] [µM] | IC50 [16] [µM] | IC50 [17] | IC50 ([18]; nctc-929) | Activity ([5]; route intraperitoneal) [%] | Ratio CC50/IC50 [24] | other results
1 | O=S(=O)(Nc1cccc2cnccc12)c1cccc2ccccc12 | inactive | inactive | 42.9 | 23 | >10.4 | > 16.2 | ≥ 300 | 24.5 | 15.8 | 23 | 20.3 | – | – | – | – | Activity [1]: Active; Activity [2]: 60%; Activity [3]: 72%; Ratio CC50/IC50 [10]: >1.9; CC50 at 24 h [11]: 187 µM; IC50 ([17]; Trypanosoma cruzi, CL-B5, 72 h, read-out: IC50): 97.6 µM; IC50 ([18]; Trypanosoma cruzi, CL-B5, NCTC-929, 168 h, read-out: IC50): 141 µM
2 | Cc1cc2cc(NS(=O)(=O)c3ccccc3)ccc2[nH]1 | inactive | inactive | 64.1 | 47.3 | > 16.6 | – | ≥ 300 | 15.4 | 20.9 | 29 | 23.4 | Not Active | Not Active | – | – | Ratio CC50/IC50 [19]: >8.8
3 | CC1CCCN(S(=O)(=O)c2cccc3ccccc23)C1 (stereo not drawn) | inactive | – | 18 | 7.1 | >10.4 | – | ≥ 300 | 24.6 | 7.2 | 9.9 | 6.7 | Not Active | Not Active | 80.17 | > 38.2 | Activity [20]: Active; Activity [21]: Active; Activity [22]: Active; Activity [23]: Toxic
4 | O=S(=O)(Nc1ccc2[nH]ncc2c1)c1ccccc1 | – | – | 30.8 | 83.2 | – | >5.3 | ≥ 300 | 38.7 | 47.9 | 40.3 | 37.3 | Not Active | Not Active | 55.5 | > 6.9 | Activity [25]: inactive; Activity [26]: inactive; Activity [27]: Active; Activity [28]: Non-toxic; Activity [29]: Non-toxic; Activity [30]: 97.57%; Activity ([4]; route intraperitoneal): 78.9%; Activity [31]: 96.34%
